Source: ChEMBL document CHEMBL1152488, “Synthesis and evaluation of pyrido[1,2-a]pyrimidines as inhibitors of nitric oxide synthases” (Eur J Med Chem, 2009)

Target: T1, Nitric oxide synthase 3 (Bos taurus) (UniProt P29473)
T1 sequence (whole entry): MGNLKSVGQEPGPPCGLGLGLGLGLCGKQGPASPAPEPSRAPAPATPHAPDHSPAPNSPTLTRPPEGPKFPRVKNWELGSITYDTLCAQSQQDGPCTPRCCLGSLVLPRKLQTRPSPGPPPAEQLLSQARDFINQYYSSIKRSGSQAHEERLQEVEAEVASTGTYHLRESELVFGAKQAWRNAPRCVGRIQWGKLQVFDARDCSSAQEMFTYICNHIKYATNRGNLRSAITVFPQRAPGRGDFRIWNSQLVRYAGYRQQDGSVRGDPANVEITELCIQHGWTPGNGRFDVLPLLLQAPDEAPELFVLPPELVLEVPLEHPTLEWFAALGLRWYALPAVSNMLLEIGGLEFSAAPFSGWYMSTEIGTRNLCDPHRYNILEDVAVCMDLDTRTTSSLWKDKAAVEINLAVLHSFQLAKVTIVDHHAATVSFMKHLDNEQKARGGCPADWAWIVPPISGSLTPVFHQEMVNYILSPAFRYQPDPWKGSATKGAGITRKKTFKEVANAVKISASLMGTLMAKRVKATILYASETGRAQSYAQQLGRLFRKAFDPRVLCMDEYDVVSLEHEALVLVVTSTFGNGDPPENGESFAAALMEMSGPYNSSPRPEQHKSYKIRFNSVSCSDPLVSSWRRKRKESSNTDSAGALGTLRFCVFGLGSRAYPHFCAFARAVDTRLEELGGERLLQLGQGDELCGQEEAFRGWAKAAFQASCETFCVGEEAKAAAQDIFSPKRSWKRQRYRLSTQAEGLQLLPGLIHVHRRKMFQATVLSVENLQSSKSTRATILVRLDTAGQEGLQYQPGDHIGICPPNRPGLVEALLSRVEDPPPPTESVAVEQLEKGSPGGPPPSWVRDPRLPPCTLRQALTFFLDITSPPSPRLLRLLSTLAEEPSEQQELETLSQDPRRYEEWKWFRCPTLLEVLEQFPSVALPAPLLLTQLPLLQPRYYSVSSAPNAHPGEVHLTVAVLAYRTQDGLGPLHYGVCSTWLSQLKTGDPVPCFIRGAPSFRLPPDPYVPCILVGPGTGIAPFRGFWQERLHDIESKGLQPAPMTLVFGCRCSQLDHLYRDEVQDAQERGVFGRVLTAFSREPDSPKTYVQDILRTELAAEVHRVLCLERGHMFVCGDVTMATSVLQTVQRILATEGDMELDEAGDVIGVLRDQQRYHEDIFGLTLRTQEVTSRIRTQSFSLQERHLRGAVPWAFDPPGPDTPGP
Experiment: Inhibition of bovine eNOS expressed in insect Sf9 cells assessed as residual activity at 100 uM by Griess assay relative to control
Details: not given
Procedure, shortened: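 Bovine eNOS from Sf9 cells. Reaction: triethanolamine buffer pH 7.5, 0.5 mM Ca2+, 10 µg/ml CaM, 10 µM H4B, FAD, FMN, 0.5 mM NADPH, 1 mM L-arginine, with 100 µM compound, 20 min at 37 °C. After NADPH removal by LDH/pyruvate, nitrite measured by Griess at 543 nm. Expressed as % residual activity versus 1% DMSO control, 5 experiments.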

SMILES | Activity [%]
CCCNC(=N)NCCC[C@H](N)C(=O)O | 93
CC1=CC=CC2=NCC(C(=O)c3ccc(F)cc3)CN12.[O-][Cl+3]([O-])([O-])O (centres undefined) | 41
CC1=CC2=NCC(C(=O)c3ccc(F)cc3)CN2C=C1 (centres undefined) | 37
CC1=CC=CC2=NCC(C(=O)c3ccc4ccccc4c3)CN12 (centres undefined) | 75
CC1=CC=CC2=NCC(C(=O)c3ccc(C)cc3)CN12.[O-][Cl+3]([O-])([O-])O (centres undefined) | 101
CC1=CC2=NCC(C(=O)c3ccc(-c4ccccc4)cc3)CN2C=C1 (centres undefined) | 17
CC1=CC2=NCC(C(=O)c3ccccc3)CN2C=C1 (centres undefined) | 40
COc1ccc2cc(C(=O)C3CN=C4C=C(C)C=CN4C3)ccc2c1 (centres undefined) | 80
CC1=CC2=NCC(C(=O)c3ccc(Cl)cc3)CN2C=C1 (centres undefined) | 20
CCSC(=N)N | 27

System: not listed separately
Experiment: Lipophilicity, log D at pH 7.4 by HPLC method
Details: buffer

SMILES | logD
CC1=CC=CC2=NCC(C(=O)c3ccc(C)cc3)CN12.[O-][Cl+3]([O-])([O-])O (centres undefined) | 1.6

System: RAW264.7
Experiment: Cytotoxicity against mouse RAW264.7 cells at 100 uM
Type: cell-based
Details: raw264.7, 100 µM

SMILES | Activity
CC1=CC2=NCC(C(=O)c3ccc(OCc4ccc(C#N)cc4)cc3)CN2C=C1.[O-][Cl+3]([O-])([O-])O (centres undefined) | Non-toxic
CC1=CC2=NCC(C(=O)c3ccc(OCc4ccc(Cl)cc4)cc3)CN2C=C1.[O-][Cl+3]([O-])([O-])O (centres undefined) | Non-toxic
COc1ccc(C(=O)C2CN=C3C=C(C)C=CN3C2)cc1F.[O-][Cl+3]([O-])([O-])O (centres undefined) | Non-toxic
CC1=CC=CC2=NCC(C(=O)c3ccc(F)cc3)CN12.[O-][Cl+3]([O-])([O-])O (centres undefined) | Non-toxic
CC1=CC2=NCC(C(=O)c3ccc(OCc4ccc(Br)cc4)cc3)CN2C=C1.Cl (centres undefined) | Non-toxic
CC1=CC=CC2=NCC(C(=O)c3ccc(C)cc3)CN12.[O-][Cl+3]([O-])([O-])O (centres undefined) | Non-toxic

Target: T2, Nitric oxide synthase, inducible (Mus musculus) (UniProt P29477)
T2 sequence (whole entry): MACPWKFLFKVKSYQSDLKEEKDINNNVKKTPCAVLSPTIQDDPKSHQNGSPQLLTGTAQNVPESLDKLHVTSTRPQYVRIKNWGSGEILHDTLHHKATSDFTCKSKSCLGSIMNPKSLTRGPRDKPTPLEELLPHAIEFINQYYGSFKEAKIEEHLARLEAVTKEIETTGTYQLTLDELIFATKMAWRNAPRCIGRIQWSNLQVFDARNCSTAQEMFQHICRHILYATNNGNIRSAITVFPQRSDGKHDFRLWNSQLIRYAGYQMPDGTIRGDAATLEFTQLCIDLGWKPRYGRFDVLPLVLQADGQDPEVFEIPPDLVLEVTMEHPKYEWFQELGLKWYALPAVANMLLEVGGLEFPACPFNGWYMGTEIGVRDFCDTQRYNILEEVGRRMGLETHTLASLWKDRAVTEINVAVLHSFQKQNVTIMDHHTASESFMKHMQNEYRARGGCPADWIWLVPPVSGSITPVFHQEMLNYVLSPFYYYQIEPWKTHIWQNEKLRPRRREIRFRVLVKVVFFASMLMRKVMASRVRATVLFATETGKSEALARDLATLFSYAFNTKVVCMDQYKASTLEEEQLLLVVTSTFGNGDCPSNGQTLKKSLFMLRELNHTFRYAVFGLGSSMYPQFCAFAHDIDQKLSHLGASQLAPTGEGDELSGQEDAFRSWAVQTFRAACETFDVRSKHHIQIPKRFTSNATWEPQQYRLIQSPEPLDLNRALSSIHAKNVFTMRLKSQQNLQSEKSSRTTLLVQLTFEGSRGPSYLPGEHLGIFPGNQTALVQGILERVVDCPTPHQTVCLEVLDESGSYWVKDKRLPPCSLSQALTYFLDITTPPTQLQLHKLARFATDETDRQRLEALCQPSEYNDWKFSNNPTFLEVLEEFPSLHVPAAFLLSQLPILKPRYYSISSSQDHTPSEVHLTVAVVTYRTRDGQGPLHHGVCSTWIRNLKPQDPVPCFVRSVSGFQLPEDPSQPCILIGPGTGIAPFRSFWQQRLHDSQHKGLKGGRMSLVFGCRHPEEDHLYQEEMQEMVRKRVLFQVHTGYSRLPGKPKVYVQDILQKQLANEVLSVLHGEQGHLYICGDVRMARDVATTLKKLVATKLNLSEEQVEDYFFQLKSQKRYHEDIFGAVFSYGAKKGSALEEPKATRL
Experiment: Inhibition of mouse recombinant iNOS expressed in Escherichia coli assessed as conversion of [gamma-14C]L-arginine to [14C]L-citrulline at 100 uM by radioactive assay relative to control
Parameters: scale not given: the % may be the effect or the level left
Details: not given
Procedure, shortened: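 Purified enzymes: rat nNOS from S. cerevisiae, murine iNOS and bovine eNOS from E. coli. Reaction 5 min at 37 °C in 50 mM Hepes pH 7.4 with DTT, 1 mM NADPH, H4B, FAD, FMN, [14C]L-arginine (2.5 µM L-arginine) and 100 µM compound in 1% DMSO. nNOS/eNOS also got 1 mM CaCl2 and CaM, which iNOS lacked. [14C]citrulline isolated on Dowex and counted by scintillation; % of DMSO control, n=3.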

SMILES | Activity [%]
CC1=CC2=NCC(C(=O)c3ccc(OCc4ccc(C#N)cc4)cc3)CN2C=C1.[O-][Cl+3]([O-])([O-])O (centres undefined) | 30
CC1=CC2=NCC(C(=O)c3ccc(OCc4ccc(Cl)cc4)cc3)CN2C=C1.[O-][Cl+3]([O-])([O-])O (centres undefined) | 25
N=C(NCCC[C@H](N)C(=O)O)N[N+](=O)[O-] | 15
COc1ccc(C(=O)C2CN=C3C=C(C)C=CN3C2)cc1F.[O-][Cl+3]([O-])([O-])O (centres undefined) | 45
CC1=CC=CC2=NCC(C(=O)c3ccc(F)cc3)CN12.[O-][Cl+3]([O-])([O-])O (centres undefined) | 66
CC1=CC2=NCC(C(=O)c3ccc(OCc4ccc(Br)cc4)cc3)CN2C=C1.Cl (centres undefined) | 62
CC1=CC=CC2=NCC(C(=O)c3ccc(C)cc3)CN12.[O-][Cl+3]([O-])([O-])O (centres undefined) | 66
